The nature of series [1]: AUC (0 to 6 hrs) in rat at 10 mg/kg, po. Particulars: plasma; call rule not given here. The series is classed as ADME, organism-based. Set-up: time < 6 hr, dose 10 mg/kg, route oral. A digest of the protocol: (§1)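 Oral dosing in rat at 10 mg/kg in methyl cellulose, n = 2, in a high-throughput PK assay. Plasma was sampled over 0–6 h time points to give AUC and Cmax.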
Series [2] has as its target Cytochrome P450 3A4 (Homo sapiens, UniProt P08684). Nature of the series: Inhibition of CYP3A4 in human liver microsomes up to 30 uM by microtiter plate assay. Format: ADME, Microsome.
In series [3] the target is Histamine H3 receptor (Mus musculus, UniProt P58406). The series can be described thus: Binding affinity to mouse histamine H3 receptor.
Series [4] is described as follows: Cmax (0 to 6 hrs) in rat at 10 mg/kg, po. The following applies: in vivo. Set-up: dose 10 mg/kg, route oral. The series is classed as ADME, organism-based. In outline:
as §1

Series [5] deals with Cytochrome P450 2D6 (Homo sapiens, UniProt P10635). Nature of the series: Inhibition of CYP2D6 in human liver microsomes up to 30 uM by microtiter plate assay. Format: ADME, Microsome.
Series [6] addresses Voltage-gated inwardly rectifying potassium channel KCNH2 (Homo sapiens, UniProt Q12809). Nature of the series: Rubidium efflux through human ERG at 5 ug/mL pre-equilibrated for 30 mins by flame atomic absorbance spectroscopy.
In series [7] the target is T1, Histamine H3 receptor (Homo sapiens, UniProt Q9Y5N1). Nature of the series: Antagonist activity at human histamine H3 receptor expressed in HEK293 cells assessed as reversal of N-alpha-methylhistamine-induced inhibition of forskolin-stimulated cAMP formation. Format: functional, cell-based. On the technique in general: Cyclic AMP is a second messenger, typically raised through Gs and lowered through Gi signalling.

Series [8] addresses T1, Histamine H3 receptor. The series can be described thus: Displacement of [3H]N-alpha-methylhistamine from human histamine H3 receptor expressed in HEK cells by scintillation counting. Format: cell-based, HEK293. A digest of the protocol: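 Membranes (P2 pellet) from rHu H3–HEK cells were incubated in 50 mM Tris–HCl, pH 7.4, with 1 nM [3H]N-α-methylhistamine (82 Ci/mmol). Compounds were tested at half-log steps over a five-log range. Nonspecific binding was defined with 10^-5 M thioperamide. Incubation ran 30 min at 30 °C, then mixtures were filtered on PEI-soaked GF/B filters, washed three times and counted. Ki was taken from nonlinear curve fits.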
On the technique in general: Displacement assays read how much labelled ligand stays bound in the presence of the test substance.

Structures are written as SMILES.

T1 sequence (Q9Y5N1 whole entry): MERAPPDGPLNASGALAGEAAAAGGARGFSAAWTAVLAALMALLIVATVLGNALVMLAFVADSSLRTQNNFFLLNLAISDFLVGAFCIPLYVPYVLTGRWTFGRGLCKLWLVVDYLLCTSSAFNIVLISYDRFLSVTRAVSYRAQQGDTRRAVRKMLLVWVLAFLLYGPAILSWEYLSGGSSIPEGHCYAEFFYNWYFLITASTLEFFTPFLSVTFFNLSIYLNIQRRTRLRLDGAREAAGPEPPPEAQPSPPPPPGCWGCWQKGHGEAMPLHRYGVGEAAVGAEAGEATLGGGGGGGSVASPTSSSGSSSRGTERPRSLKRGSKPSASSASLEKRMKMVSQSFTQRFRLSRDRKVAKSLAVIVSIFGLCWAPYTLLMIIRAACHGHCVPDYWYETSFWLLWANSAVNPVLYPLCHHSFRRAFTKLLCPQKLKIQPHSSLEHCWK
Voltage-gated inwardly rectifying potassium channel KCNH2, sequence (Q12809 whole entry): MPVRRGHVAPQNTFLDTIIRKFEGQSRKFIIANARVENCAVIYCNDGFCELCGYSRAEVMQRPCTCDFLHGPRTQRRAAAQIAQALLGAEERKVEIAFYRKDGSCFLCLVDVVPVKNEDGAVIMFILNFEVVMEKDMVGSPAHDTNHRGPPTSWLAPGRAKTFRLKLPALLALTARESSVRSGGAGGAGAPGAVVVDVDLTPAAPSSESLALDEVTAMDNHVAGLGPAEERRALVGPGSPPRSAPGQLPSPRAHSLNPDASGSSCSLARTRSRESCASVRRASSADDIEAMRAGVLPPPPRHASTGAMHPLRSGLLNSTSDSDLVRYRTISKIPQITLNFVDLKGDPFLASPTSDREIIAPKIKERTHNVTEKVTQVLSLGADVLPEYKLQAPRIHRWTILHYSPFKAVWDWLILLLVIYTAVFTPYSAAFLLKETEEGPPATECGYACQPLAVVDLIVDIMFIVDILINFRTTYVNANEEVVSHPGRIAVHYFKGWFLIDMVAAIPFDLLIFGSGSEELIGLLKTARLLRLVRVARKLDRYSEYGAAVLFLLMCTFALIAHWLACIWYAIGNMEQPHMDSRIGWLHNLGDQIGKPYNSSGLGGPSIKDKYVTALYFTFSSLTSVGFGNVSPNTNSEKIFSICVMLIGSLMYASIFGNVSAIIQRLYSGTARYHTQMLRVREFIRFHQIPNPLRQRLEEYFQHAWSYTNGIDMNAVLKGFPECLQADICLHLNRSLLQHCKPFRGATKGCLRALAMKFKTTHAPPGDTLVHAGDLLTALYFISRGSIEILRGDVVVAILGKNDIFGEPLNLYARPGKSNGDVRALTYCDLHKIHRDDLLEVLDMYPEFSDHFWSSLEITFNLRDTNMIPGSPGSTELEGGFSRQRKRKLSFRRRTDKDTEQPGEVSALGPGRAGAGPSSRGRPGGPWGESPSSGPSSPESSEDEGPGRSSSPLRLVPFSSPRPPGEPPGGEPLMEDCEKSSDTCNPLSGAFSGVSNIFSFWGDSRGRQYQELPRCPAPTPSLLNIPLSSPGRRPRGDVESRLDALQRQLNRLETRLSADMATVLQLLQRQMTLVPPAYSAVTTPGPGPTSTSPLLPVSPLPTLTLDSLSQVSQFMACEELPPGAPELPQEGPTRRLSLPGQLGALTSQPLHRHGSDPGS
Cytochrome P450 2D6, sequence (P10635 whole entry): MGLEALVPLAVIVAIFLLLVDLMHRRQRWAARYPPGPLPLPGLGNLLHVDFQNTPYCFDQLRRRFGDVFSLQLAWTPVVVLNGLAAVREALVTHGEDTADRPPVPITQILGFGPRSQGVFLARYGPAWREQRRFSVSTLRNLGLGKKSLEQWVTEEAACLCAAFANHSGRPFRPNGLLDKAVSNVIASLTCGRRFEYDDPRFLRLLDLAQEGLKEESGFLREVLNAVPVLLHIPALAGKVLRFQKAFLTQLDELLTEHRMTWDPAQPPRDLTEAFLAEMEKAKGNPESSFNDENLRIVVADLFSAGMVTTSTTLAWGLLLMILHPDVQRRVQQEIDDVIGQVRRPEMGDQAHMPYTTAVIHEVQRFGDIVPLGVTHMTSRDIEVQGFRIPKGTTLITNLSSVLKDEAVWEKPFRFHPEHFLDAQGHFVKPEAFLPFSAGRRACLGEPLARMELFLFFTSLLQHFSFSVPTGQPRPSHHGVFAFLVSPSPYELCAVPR
Histamine H3 receptor (Mus musculus, UniProt P58406), sequence (P58406 whole entry): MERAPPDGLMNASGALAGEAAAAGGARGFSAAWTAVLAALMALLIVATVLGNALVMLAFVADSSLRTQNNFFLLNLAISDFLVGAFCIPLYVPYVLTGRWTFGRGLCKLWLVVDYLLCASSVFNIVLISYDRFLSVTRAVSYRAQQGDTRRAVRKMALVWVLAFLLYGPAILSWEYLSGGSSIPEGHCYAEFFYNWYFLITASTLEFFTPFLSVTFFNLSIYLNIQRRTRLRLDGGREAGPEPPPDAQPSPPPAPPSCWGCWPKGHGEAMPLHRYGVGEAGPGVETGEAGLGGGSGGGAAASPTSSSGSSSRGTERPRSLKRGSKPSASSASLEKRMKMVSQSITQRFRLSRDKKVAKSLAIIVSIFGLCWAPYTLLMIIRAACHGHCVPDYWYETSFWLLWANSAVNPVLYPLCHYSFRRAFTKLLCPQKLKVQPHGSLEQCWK
Cytochrome P450 3A4, sequence (P08684 whole entry): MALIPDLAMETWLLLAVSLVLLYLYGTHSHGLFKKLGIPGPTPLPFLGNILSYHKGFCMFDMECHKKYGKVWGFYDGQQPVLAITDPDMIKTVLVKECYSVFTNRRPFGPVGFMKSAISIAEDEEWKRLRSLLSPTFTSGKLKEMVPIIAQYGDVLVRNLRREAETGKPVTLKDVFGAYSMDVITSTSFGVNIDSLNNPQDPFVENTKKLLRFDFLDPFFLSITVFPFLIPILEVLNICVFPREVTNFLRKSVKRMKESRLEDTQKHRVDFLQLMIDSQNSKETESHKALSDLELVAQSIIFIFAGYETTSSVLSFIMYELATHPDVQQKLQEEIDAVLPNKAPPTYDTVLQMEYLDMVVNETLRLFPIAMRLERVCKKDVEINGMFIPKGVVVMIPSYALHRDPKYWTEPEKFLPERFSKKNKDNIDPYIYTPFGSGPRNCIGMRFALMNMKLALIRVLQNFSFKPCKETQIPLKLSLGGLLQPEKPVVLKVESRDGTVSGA

In series [1], `Fc1ccc2c(c1)nc(-c1ccccn1)n2-c1ccc(OCCCN2CCCCC2)cc1` registered an AUC(0-t) at 6 h of 2030 ng·h/mL. Moreover, the Activity entry in series [2] and in series [5] was “Not Active” throughout. Also, the Ki in series [3] came out at 1.8 nM; in series [7] it was 0.1 nM; in series [8], 1.2 nM. Also, the peak level in series [4] (Cmax) was 393 ng/mL. Besides, the Rb efflux in series [6] was found to be 70%. The compound `Fc1ccc2c(c1)[nH]c(=S)n2-c1ccc(OCCCN2CCCCC2)cc1` came in with a Ki in series [8] of 8 nM. In the case of `CCSc1nc2cc(F)ccc2n1-c1ccc(OCCCN2CCCCC2)cc1`, in series [8], the affinity corresponds to a Ki of 2.6 nM.

With `CC1CC(C)CN(CCCOc2ccc(-n3c(-c4ccccn4)nc4cc(F)ccc43)cc2)C1` (stereo not drawn), in series [8], affinity was put at a Ki of 11 nM. Turning to `CN1CCCN(CCCOc2ccc(-n3c(-c4ccccn4)nc4cc(F)ccc43)cc2)CC1`, the Ki in series [8] is 3.6 nM. For the compound `Fc1ccc2c(c1)nc(-c1ccccn1)n2-c1ccc(OCCCN2CCSC2)cc1`, in series [6], the Rb efflux amounted to 42%. In series [8], this compound showed a Ki of 20 nM. `Fc1ccc2c(c1)nc(-c1ccccn1)n2-c1ccc(OCCCN2CCCCCC2)cc1` yielded a Ki in series [8] of 5.3 nM. The same measure, in the same setting: next, `Fc1ccc2c(c1)nc(-c1ccccn1)n2-c1ccc(OCCCN2CCCC2)cc1`: 1.2 nM; `C[C@@H]1CC[C@@H](C)N1CCCOc1ccc(-n2c(-c3ccccn3)nc3cc(F)ccc32)cc1`: 5.1 nM.

Take `CN1CCN(CCCOc2ccc(-n3c(-c4ccccn4)nc4cc(F)ccc43)cc2)CC1`: the Ki in series [8] amounted to 13 nM.

In series [6], `COC(=O)C1CCN(CCCOc2ccc(-n3c(-c4ccccn4)nc4cc(F)ccc43)cc2)CC1` came in with a Rb efflux of 49%. Further, the Ki in series [8] was found to be 16 nM.

As for `NC(=O)C1CCN(CCCOc2ccc(-n3c(-c4ccccn4)nc4cc(F)ccc43)cc2)CC1`, in series [8], the inhibition constant Ki stood at 20 nM. With `O=c1[nH]c2cc(F)ccc2n1-c1ccc(OCCCN2CCCCC2)cc1`, the Ki in series [8] amounted to 8.7 nM.

In series [8], `CCOc1nc2cc(F)ccc2n1-c1ccc(OCCCN2CCCCC2)cc1` displayed a Ki of 15 nM. On the same count and under the same terms, next, `Fc1ccc2c(c1)nc(-c1ccccn1)n2-c1ccc(OCCCN2CCC(Cc3ccccc3)CC2)cc1`: 2 nM; `Fc1ccc2c(c1)nc(-c1ccccn1)n2-c1ccc(OCCCN2Cc3cccc4cccc(c34)C2)cc1`: 713 nM. Turning to `CNCCCOc1ccc(-n2c(-c3ccccn3)nc3cc(F)ccc32)cc1`, the Ki in series [8] turned out to be 101 nM. The compound `Fc1ccc2c(c1)nc(-c1ccccn1)n2-c1ccc(OCCCN2CCOCC2)cc1` displayed a Rb efflux in series [6] of 62%. The Ki in series [8] amounted to 3.4 nM.

`Fc1ccc2c(c1)nc(-c1ccccn1)n2-c1ccc(OCCCN2CCc3ccccc3C2)cc1` showed a Rb efflux in series [6] of 94%. This compound displayed a Ki in series [8] of 107 nM. For `OC1CCN(CCCOc2ccc(-n3c(-c4ccccn4)nc4cc(F)ccc43)cc2)CC1`, in that order: 16% and 1.8 nM. Compound `NC(=O)C1CCCN(CCCOc2ccc(-n3c(-c4ccccn4)nc4cc(F)ccc43)cc2)C1` (stereo not drawn) registered a Ki in series [8] of 11 nM.

A word on the AUC(0-t): it is exposure summed from dosing to a finite time, without extrapolation to infinity. Read a low AUC(0-t) as low exposure. The Ki is the dissociation constant of the complex between target and ligand, obtained from inhibition or displacement. As a reminder, the Cmax is the maximum level reached in the sampled fluid or tissue.
